{"data": "Measurements from different studies"}
{"SMILES": "Cc1ccc2nc(-c3ccc(F)cc3)n(Cc3ccccc3)c2c1", "cell line": "human Rhabdomyosarcoma cell", "read-out": "cell growth or viability", "technique": "MTT", "IC50 [µM]": 35.1}
{"SMILES": "CCSC(=O)c1ncn2c(=O)n(C)nnc12", "cell line": "D54", "read-out": "cell growth or viability", "technique": "resazurin", "time": "7 days", "IC50 [µM]": 8}
{"SMILES": "CCn1c(-c2nnc(NC(=O)c3cc4c([nH]c5ccccc54)c(-c4cc(OC)c(OC)c(OC)c4)n3)s2)cc2ccccc21", "cell line": "HL-60", "read-out": "cell growth or viability", "technique": "MTT", "time": "72 h", "IC50 [µM]": 43.2}
{"SMILES": "COc1cc(/C=C/C(=O)/C=C(O)/C=C/c2ccncc2)ccc1O", "cell line": "CHO-K1", "read-out": "cell growth or viability", "technique": "SRB", "time": "72 h", "IC50 [µM]": 17.7}
{"SMILES": "O=C(O)Cc1ccccc1Nc1c(Cl)cccc1Cl", "cell line": "RAW264.7", "read-out": "reactive oxygen species", "mode": "inhibitor", "notes": "LPS-stimulated", "IC50 [µM]": 50.1}
{"SMILES": "O=C(/C=C(O)/C=C/c1cccnc1)/C=C/c1cccnc1", "cell line": "CHO-K1", "read-out": "cell growth or viability", "technique": "SRB", "time": "72 h", "IC50 [µM]": 10.5}
{"SMILES": "Cc1ccc2nc(-c3cc(Br)ccc3O)[nH]c2c1", "cell line": "human Rhabdomyosarcoma cell", "read-out": "cell growth or viability", "technique": "MTT", "time": "48 h", "IC50 [µM]": 10.4}
{"SMILES": "CC(C)C[C@H](NC(=O)[C@H](Cc1ccccc1)NC(=O)c1cnccn1)B(O)O", "cell line": "MKN-45", "read-out": "cell growth or viability", "technique": "ATP luminescence", "IC50 [µM]": 0.014}
{"SMILES": "Nc1c(-c2ccccc2[N+](=O)[O-])nc2ccccn12", "cell line": "Vero", "read-out": "cell growth or viability", "technique": "MTT", "time": "48 h", "IC50 [µM]": 65}
{"SMILES": "CSc1ccc(-c2nc3ccc(C)cc3[nH]2)cc1", "cell line": "human Rhabdomyosarcoma cell", "read-out": "cell growth or viability", "technique": "MTT", "time": "48 h", "IC50 [µM]": 39}
{"SMILES": "COc1cc(/C=C/C(=O)/C=C(O)/C=C/c2ccccn2)ccc1O", "cell line": "CHO-K1", "read-out": "cell growth or viability", "technique": "MTT", "time": "72 h", "IC50 [µM]": 25.2}
{"SMILES": "Cc1ccc2nc(-c3ccccc3Cl)[nH]c2c1", "cell line": "human Rhabdomyosarcoma cell", "read-out": "cell growth or viability", "technique": "MTT", "time": "48 h", "IC50 [µM]": 46.5}
{"SMILES": "O=C(/C=C(O)/C=C/c1cccnc1)/C=C/c1c[nH]c2ccccc12", "cell line": "CHO-K1", "read-out": "cell growth or viability", "technique": "MTT", "time": "72 h", "IC50 [µM]": 9.2}
{"SMILES": "NS(=O)(=O)OC[C@@H]1C[C@@H](n2ccc3c(N[C@H]4CCc5ccccc54)ncnc32)C[C@@H]1O", "cell line": "NCI-H1299", "read-out": "cell growth or viability", "technique": "CCK-8", "time": "72 h", "IC50 [µM]": 0.9}
{"SMILES": "Fc1ccc(-c2nc3ccccc3n2Cc2ccccc2)cc1", "cell line": "human Rhabdomyosarcoma cell", "read-out": "cell growth or viability", "technique": "MTT", "IC50 [µM]": 28}
{"SMILES": "O=C(/C=C(/C=C/c1cccnc1)NC1CCCCC1)/C=C/c1cccnc1", "cell line": "CHO-K1", "read-out": "cell growth or viability", "technique": "SRB", "time": "72 h", "IC50 [µM]": 20.4}
{"SMILES": "COc1ccccc1/C=C/CNCC(O)COc1cccc2[nH]ccc12 (stereo not shown)", "cell line": "NCI-H1299", "read-out": "cell growth or viability", "technique": "CCK-8", "time": "72 h", "IC50 [µM]": 23.1}
{"SMILES": "Cc1ccc2nc(-c3cccc(O)c3)[nH]c2c1", "cell line": "human Rhabdomyosarcoma cell", "read-out": "cell growth or viability", "technique": "MTT", "time": "48 h", "IC50 [µM]": 19.3}
{"SMILES": "COc1cc(/C=C/C(=O)/C=C(O)/C=C/c2c[nH]c3ccccc23)ccc1O", "cell line": "CHO-K1", "read-out": "cell growth or viability", "technique": "MTT", "time": "72 h", "IC50 [µM]": 26.4}
{"SMILES": "Cc1ccc2nc(-c3cccnc3)[nH]c2c1", "cell line": "human Rhabdomyosarcoma cell", "read-out": "cell growth or viability", "technique": "MTT", "time": "48 h", "IC50 [µM]": 83.6}
{"SMILES": "COc1ccccc1OCCNC(=O)COc1cccc2[nH]c3ccccc3c12", "cell line": "NCI-H1299", "read-out": "cell growth or viability", "technique": "CCK-8", "time": "72 h", "IC50 [µM]": "> 100"}
{"SMILES": "COc1cc(/C=C/C(=O)CC(=O)/C=C/c2ccc(O)c(OC)c2)ccc1O", "cell line": "CHO-K1", "read-out": "cell growth or viability", "technique": "SRB", "time": "72 h", "IC50 [µM]": 38.8}
{"SMILES": "Cc1ccc2nc(-c3ccco3)n(Cc3ccccc3)c2c1", "cell line": "human Rhabdomyosarcoma cell", "read-out": "cell growth or viability", "technique": "MTT", "IC50 [µM]": 39.2}
{"SMILES": "CC(C)CNC(=C\\C(=O)/C=C/c1cccnc1)/C=C/c1cccnc1", "cell line": "CHO-K1", "read-out": "cell growth or viability", "technique": "MTT", "time": "72 h", "IC50 [µM]": 17.7}
{"SMILES": "CC1CS(=O)(=O)CCN1/N=C/c1ccc([N+](=O)[O-])o1 (stereo not shown)", "cell line": "RAW264.7", "read-out": "cell growth or viability", "technique": "MTT", "IC50 [µM]": 31}
